What was measured:
[1] = molecular target: T1, Prostaglandin G/H synthase 2 (Mus musculus) (UniProt Q05769); test: Inhibition of purified mouse COX-2 assessed as inhibition of PGE2/PGD2 formation preincubated at 10 uM for 3 mins before arachidonic acid substrate addition measured after 30 seconds by LC-MS-MS method
T1 sequence (whole entry): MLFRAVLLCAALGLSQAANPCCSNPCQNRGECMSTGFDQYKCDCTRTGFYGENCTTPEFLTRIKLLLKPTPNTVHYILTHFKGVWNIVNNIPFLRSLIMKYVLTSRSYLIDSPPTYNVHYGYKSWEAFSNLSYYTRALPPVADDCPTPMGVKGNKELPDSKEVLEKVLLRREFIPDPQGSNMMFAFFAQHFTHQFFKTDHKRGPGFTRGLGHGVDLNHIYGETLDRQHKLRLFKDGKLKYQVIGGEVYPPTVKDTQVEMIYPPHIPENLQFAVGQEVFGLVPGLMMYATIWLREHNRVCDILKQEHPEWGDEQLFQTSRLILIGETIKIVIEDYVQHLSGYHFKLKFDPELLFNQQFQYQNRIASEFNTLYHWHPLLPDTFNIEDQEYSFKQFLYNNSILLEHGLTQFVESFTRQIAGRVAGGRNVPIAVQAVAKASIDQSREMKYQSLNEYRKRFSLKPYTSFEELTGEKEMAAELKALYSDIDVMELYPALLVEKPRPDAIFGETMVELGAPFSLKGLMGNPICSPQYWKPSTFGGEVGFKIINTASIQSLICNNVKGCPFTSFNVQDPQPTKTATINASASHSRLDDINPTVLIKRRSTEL
Summary of the method: (§1)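 Purified murine COX-2 (50 nM) preincubated 3 min with test agent at 10 µM in DMSO, alongside a solvent control. Then 2-AG or AA added at 5 µM, 37 °C, for 30 s. Read-out is percent inhibition of substrate oxygenation versus control. Mean ± SD, n = 6.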

[2] = molecular target: T2, Prostaglandin G/H synthase 2 (Mus musculus, UniProt Q05769); test: Inhibition of purified mouse COX-2 assessed as inhibition of PGE2-G/PGD2-G formation preincubated for 3 mins before 2-AG substrate addition measured after 30 seconds by LC-MS-MS method
T2 sequence (Q05769 whole entry): T1 sequence (whole entry)

[3] = molecular target: T1, Prostaglandin G/H synthase 2 (Mus musculus); test: Inhibition of purified mouse COX-2 assessed as inhibition of PGE2-G/PGD2-G formation preincubated at 10 uM for 3 mins before 2-AG substrate addition measured after 30 seconds by LC-MS-MS method; summary of the method: as §1
[4] = molecular target: T2, Prostaglandin G/H synthase 2; test: Inhibition of purified mouse COX-2 assessed as inhibition of PGE2/PGD2 formation preincubated for 3 mins before arachidonic acid substrate addition measured after 30 seconds by LC-MS-MS method

Row | Compound | inhibition [1] | IC50 [2] | inhibition [3] | IC50 [4]
1 | Cc1cccc(F)c1Nc1ccccc1CC(=O)O | 0% | – | 15% | –
2 | Cc1ccc(Nc2ccccc2)c(CC(=O)O)c1 | 10% | – | 0% | –
3 | O=C(O)Cc1ccccc1Nc1c(F)cccc1F | – | 1200 nM | – | –
4 | O=C(O)Cc1ccccc1Nc1ccccc1Cl | – | 3900 nM | – | –
5 | O=C(O)Cc1ccccc1Nc1ccccc1F | 0% | – | 25% | –
6 | O=C(O)Cc1ccccc1Nc1c(F)cccc1Cl | – | 40 nM | – | –
7 | O=C(O)Cc1ccccc1Nc1c(Cl)cc(Br)cc1Cl | 55% | 60 nM | – | 140 nM

More lines, now with the values ahead:

Row | inhibition [1] | IC50 [2] | inhibition [3] | IC50 [4] | Compound
8 | 32% | 70 nM | – | – | Cc1ccc(Nc2c(Cl)cc(Cl)cc2Cl)c(CC(=O)O)c1
9 | 0% | 1800 nM | – | – | Cc1ccc(Nc2ccccc2F)c(CC(=O)O)c1
10 | 0% | 60 nM | – | – | Cc1ccc(Nc2ccccc2Cl)c(CC(=O)O)c1
11 | 60% | 30 nM | – | 200 nM | Cc1ccc(Nc2c(Cl)cccc2Cl)c(CC(=O)O)c1
12 | 0% | – | 0% | – | Cc1ccc(Nc2c(C)cccc2F)c(CC(=O)O)c1
13 | 0% | 1000 nM | – | – | Cc1ccc(Nc2c(F)cccc2F)c(CC(=O)O)c1
